Among the data in ChEMBL document CHEMBL5584279, “New Lipophilic Hydroxamates as Promising Trypanocidal Agents: Design, Synthesis, SAR, and Conformational Behavior Studies” (ACS Med Chem Lett, 2024) are IC50 values, retold here.

One experiment deals with Trypanosoma brucei. In words: Trypanocidal activity against bloodstream form of Trypanosoma brucei 221 assessed as inhibition of parasite growth incubated for 48 hrs followed by resazurin addition and measured after 16 hrs by resazurin assay. The experiment is classed as functional, organism-based. Summed up:
(§1)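 Bloodstream-form T. brucei were cultured in vitro at pH 7.4. Growth inhibition was expressed as IC50 and IC90, the concentrations that inhibit parasite growth by 50% and 90%. Values are the mean of triplicate experiments ± SEM.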
As for `CC(C)C[C@@H]1NC2(CCCCCC2)C(=O)N(CC(=O)NO)C1=O`, the IC50 was 0.099 µM.

The next experiment has as its system Trypanosoma brucei. In words: Trypanocidal activity against bloodstream form of Trypanosoma brucei assessed as inhibition of parasite growth. The format is functional, organism-based. Summed up:
as §1
With `CC1(c2ccc([N+](=O)[O-])cc2)NCC(=O)N(CC(=O)NO)C1=O` (stereo not drawn), the IC50 came to 11.7 µM.

Turning to `CC1(c2ccc(F)cc2)NCC(=O)N(CC(=O)NO)C1=O` (stereo not drawn), the IC50 turned out to be 19.1 µM.

As to `CN1CC(=O)N(CC(=O)NO)C(=O)C1(C)c1ccccc1` (stereo not drawn), the IC50 worked out at 0.59 µM.

For `CCCN1CC(=O)N(CC(=O)NO)C(=O)C1(C)c1ccccc1` (stereo not drawn), the concentration for half-maximal inhibition (IC50) is 0.47 µM.

In the case of `CN1CC(=O)N(CC(=O)NO)C(=O)C1(C)c1ccc([N+](=O)[O-])cc1` (stereo not drawn), the IC50 stood at 1.22 µM.

On to `CC1(c2ccccc2)NCC(=O)N(CC(=O)NO)C1=O` (stereo not drawn), for which the IC50 was determined as 6.97 µM.

As to `CCCCC1(c2ccccc2)NCC(=O)N(CC(=O)NO)C1=O` (stereo not drawn), the 50% inhibitory concentration (IC50) was 1.72 µM.

Take `CCCCN1CC(=O)N(CC(=O)NO)C(=O)C1(C)c1ccccc1` (stereo not drawn): the IC50 came out at 0.63 µM.

Regarding `CCCC1(c2ccccc2)C(=O)N(CC(=O)NO)C(=O)CN1C` (stereo not drawn), the IC50 amounted to 1.77 µM.

With `CCCC1(c2ccccc2)NCC(=O)N(CC(=O)NO)C1=O` (stereo not drawn), the IC50 stood at 7.25 µM.

As for `CN1CC(=O)N(CC(=O)NO)C(=O)C1(C)c1ccc(F)cc1` (stereo not drawn), the IC50 was 8.16 µM.

For the compound `CCCCC1(c2ccccc2)C(=O)N(CC(=O)NO)C(=O)CN1C` (stereo not drawn), the IC50 was 2.65 µM.
